The source of these data is ChEMBL document CHEMBL4477197, “Antitumor Activity of Spicatoside A by Modulation of Autophagy and Apoptosis in Human Colorectal Cancer Cells” (J Nat Prod, 2016).

Each structure is given as a SMILES string. Calls of active or inactive are those of the source. The calls are words filed in the database; no cut-off is given here.

The subject of test [1] is HCT-116. As to the kind of experiment: Induction of apoptosis in human HCT116 cells assessed as upregulation of Bax levels at 10 to 30 uM after 48 hrs by Western blot analysis. Type of test: functional, cell-based. Background: A western blot detects proteins with antibodies after separation by electrophoresis.
The test system of test [2] is HCT-116. As to the kind of experiment: Antitumor activity against human HCT116 cells xenografted in BALB/c-nu mouse assessed as inhibition of tumor weight at 5 mg/kg, ip administered three times per week for 28 days measured post dosing relative to control. In kind it is functional. To be noted: HCT-116, ip, 672 h. Put shortly: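 Nude mice bearing subcutaneous HCT116 flank tumors (2 × 10^6 cells) were randomized at ~200 mm3, five per group. Dosing was 2.5 or 5 mg/kg ip in saline/0.5% Tween 80, three times weekly for 28 days, with vehicle controls. Tumors were excised on day 28 and weighed; inhibition was expressed against the vehicle group.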
(In general: In xenograft studies the graft and the host belong to different species.)

The test system of test [3] is HCT-116. As to the kind of experiment: Induction of autophagy in human HCT116 cells assessed as formation of acidic vesicular organelles at 20 uM after 24 hrs by acridine orange staining based assay relative to control. Type of test: functional, cell-based. Summed up: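 Cells were seeded at 1 × 10^5/well, grown 24 h, then treated 24 h with 20 μM compound, 2.5 nM bafilomycin A1, or both. They were stained with acridine orange (2 μg/mL) for 15 min and washed in DPBS. AO-positive cells were quantified by high-content imaging and expressed as an index versus vehicle. Triplicates.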

In test [4] the test system is HCT-116. Kind of test: Induction of apoptosis in human HCT116 cells at 30 uM after 48 hrs by Annexin V-FITC/propidium iodide staining based flow cytometry. Type of test: functional. Put shortly: (§1)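 HCT116 cells were treated 48 h, then resuspended in binding buffer at 1 × 10^6 cells/mL. They were stained with annexin V-FITC and PI for 20 min at room temperature in the dark, diluted and analyzed immediately by flow cytometry for annexin V-positive cells. n = 3.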
For orientation: A flow cytometer gives signals particle by particle.

The test system of test [5] is HCT-116. As to the kind of experiment: Induction of apoptosis in human HCT116 cells assessed as PARP cleavage at 30 uM after 24 hrs in presence of autophagy inhibitor 3-MA by Western blot analysis. In kind it is functional, cell-based. Put shortly:
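HCT116 cells were pretreated 1 h with 2 mM 3-MA, then given 30 μM compound for a further 24 h. Whole-cell lysates were immunoblotted for LC3-II and cleaved PARP, with β-actin as loading standard and ECL detection. Blots are representative of three separate determinations.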

In test [6] the test system is HCT-116. Kind of test: Growth inhibition of human HCT116 cells after 48 hrs by SRB assay. Type of test: functional, cell-based. Put shortly:
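SRB assay. Cells were seeded at 6 × 10^3/well, grown 24 h, then fixed as day-zero controls or treated 24 or 48 h. They were fixed with 10% TCA and stained with 0.4% SRB in 1% acetic acid; dye was dissolved in 10 mM Tris pH 10.0 and read at 515 nm. Proliferation was normalized to day zero and control, and IC50 came from nonlinear regression. n = 3.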

For test [7], the system named is HCT-116. As to the kind of experiment: Induction of autophagy in human HCT116 cells assessed as vacuole formation in cytoplasm at 20 uM by inverted phase contrast microscopy relative to control. In kind it is functional, cell-based. Summed up: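 HCT116 cells were exposed to 20 μM compound or vehicle. Cytoplasmic vacuoles were inspected and photographed under an inverted phase-contrast microscope at 100×.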

Test [8] has as its target Cellular tumor antigen p53 (Homo sapiens) (UniProt P04637). As to the kind of experiment: Induction of p53 expression in human HCT116 cells after 24 hrs by Western blot analysis. Type of test: cell-based.
Test [9] relates to HCT-116. As to the kind of experiment: Induction of beclin 1 cleavage in human HCT116 cells at 30 uM after 48 hrs in presence of caspase-8 inhibitor z-IETD-FMK by Western blot analysis. In kind it is functional, cell-based. Summed up: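 HCT116 cells were cultured 48 h with 30 μM compound, with or without 20 μM z-IETD-FMK. Lysates were made in SDS loading buffer and 10–30 μg protein was resolved by 6–15% SDS-PAGE and transferred to PVDF. Blots were probed for cleaved caspase-8, beclin 1, cleaved beclin 1 and LC3-II, and detected by ECL.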

The test system of test [10] is HCT-116. As to the kind of experiment: Induction of apoptosis in human HCT116 cells assessed as increase in t-BID levels after 48 hrs by Western blot analysis. Type of test: functional, cell-based.
Test [11] has as its target Cellular tumor antigen p53 (Homo sapiens) (UniProt P04637). As to the kind of experiment: Induction of p53 expression in human HCT116 cells assessed as increase in p21 levels after 24 hrs by Western blot analysis. In kind it is cell-based.
For test [12], the system named is HCT-116. As to the kind of experiment: Induction of apoptosis in human HCT116 cells assessed as cell rounding after 48 hrs. Type of test: functional, cell-based.
Test [13] relates to Mus musculus. As to the kind of experiment: Induction of PARP cleavage in human HCT116 cells xenografted in BALB/c-nu mouse at 2.5 to 5 mg/kg, ip administered three times per week for 28 days measured post dosing by Western blot analysis. In kind it is functional, organism-based. Summed up:
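Excised xenograft tumors (2.5 or 5 mg/kg ip, three times weekly for 28 days) were frozen. Portions were thawed on ice and homogenized in Complete Lysis Buffer, then protein was quantified. Cleaved PARP was detected by Western blot with β-actin as internal standard; blots shown are representative of three determinations.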

Test [14] concerns HCT-116. As to the kind of experiment: Induction of autophagy in human HCT116 cells assessed as upregulation of LAMP1 expression at 10 to 30 uM after 24 hrs by Western blot analysis. In kind it is functional, cell-based. Put shortly: (§2)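 HCT116 cells were cultured 24 h with the indicated concentrations. Lysates were made in SDS buffer with NaF and orthovanadate and quantified by BCA; 10–30 μg protein was separated by 6–15% SDS-PAGE and transferred to PVDF. After 5% BSA blocking, blots were probed for LC3-II, beclin 1, p62, LAMP1 and cathepsin D, with ECL detection.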

For test [15], the system named is HCT-116. As to the kind of experiment: Induction of autophagy in human HCT116 cells assessed as accumulation of LC3-2 after 24 hrs by Western blot analysis. Type of test: functional, cell-based. Put shortly:
as §2

The subject of test [16] is HCT-116. As to the kind of experiment: Induction of autophagy in human HCT116 cells assessed as accumulation of LC3-2 at 20 uM after 24 hrs in presence of bafilomycin A1 by Western blot analysis. Type of test: functional, cell-based. Put shortly: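 HCT116 cells were exposed 24 h to 20 μM compound, 2.5 nM bafilomycin A1, or both together. LC3-II was measured by Western blot with β-actin as internal standard. Blots are representative of three separate determinations.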

In test [17] the test system is HCT-116. Kind of test: Induction of apoptosis in human HCT116 cells assessed as activation of caspase 9 at 10 to 30 uM after 48 hrs by Western blot analysis. Type of test: functional, cell-based. Summed up: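 HCT116 cells were treated with the indicated concentrations for 48 h. Lysates were prepared in SDS sample buffer and 10–30 μg protein was separated by SDS-PAGE, blotted to PVDF and blocked in 5% BSA. Cleaved caspase-8, -9, -3 and PARP were detected by ECL.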

Test [18] in a line: Inhibition of PI3K/Akt/mTOR in human HCT116 cells assessed as suppression of Akt phosphorylation at Ser473 at 10 to 30 uM after 24 hrs by Western blot analysis. In kind it is cell-based. Summed up:
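HCT116 cells (RPMI 1640, 10% FBS, 37 °C, 5% CO2) exposed to the compound for 24 h, then lysed in 2× SDS sample buffer with NaF and orthovanadate and boiled. BCA-normalised protein (10−30 μg) run on 6−15% SDS-PAGE and blotted to PVDF. Blocked in 5% BSA/PBS-Tween, probed for PI3K, PTEN, Akt and mTOR, and detected by ECL. Blots are representative of three determinations.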

In test [19] the test system is HCT-116. As to the kind of experiment: Induction of apoptosis in human HCT116 cells at 10 uM after 48 hrs by Annexin V-FITC/propidium iodide staining based flow cytometry. Type of test: functional. Put shortly:
as §1

Test [20] deals with HCT-116. As to the kind of experiment: Induction of apoptosis in human HCT116 cells at 20 uM after 48 hrs by Annexin V-FITC/propidium iodide staining based flow cytometry. Type of test: functional. Summed up: as §1

Usually inhibition in vivo stands for the drop in the measured response relative to a control, in per cent. In general, IC50 refers to the point on the concentration scale where inhibition reaches its midpoint.

Cellular tumor antigen p53 (Homo sapiens), sequence (P04637 whole entry, looked up): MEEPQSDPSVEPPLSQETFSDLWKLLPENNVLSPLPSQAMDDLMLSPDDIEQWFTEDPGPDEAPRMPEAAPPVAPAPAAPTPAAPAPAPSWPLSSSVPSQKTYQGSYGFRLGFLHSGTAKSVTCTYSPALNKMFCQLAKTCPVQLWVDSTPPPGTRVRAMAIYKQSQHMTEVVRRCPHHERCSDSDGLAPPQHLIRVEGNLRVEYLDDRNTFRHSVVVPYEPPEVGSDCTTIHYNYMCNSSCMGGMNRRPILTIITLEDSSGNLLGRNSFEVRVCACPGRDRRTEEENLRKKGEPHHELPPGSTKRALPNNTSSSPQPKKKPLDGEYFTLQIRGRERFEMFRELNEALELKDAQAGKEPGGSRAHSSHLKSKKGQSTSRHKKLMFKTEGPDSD

In the case of `C[C@H]1CC[C@@]2(OC1)O[C@H]1C[C@H]3[C@@H]4CC=C5C[C@@H](O)C[C@@H](O[C@@H]6O[C@H](C)[C@H](O)[C@H](O[C@@H]7OC[C@@H](O)[C@H](O)[C@H]7O)[C@H]6O[C@@H]6O[C@H](CO)[C@@H](O)[C@H](O)[C@H]6O)[C@]5(C)[C@H]4CC[C@]3(C)[C@H]1[C@@H]2C`, the result in [1], in test [3], in test [5], in test [7], in [12] and in [13] was Active. Further, the result in test [14], in test [16] and in [17] was Active. Also, the inhibition in vivo at 5 mg/kg in test [2] amounted to 56.6%. Further, the Activity in test [4] is 24.58%; in test [8], “Dose-dependent effect”; in test [10], “Dose-dependent effect”; in [11], “Dose-dependent effect”; in test [15], “Dose-dependent effect”; in test [19], 13.42%. Moreover, the Activity in test [20] is 18.58%. Besides, the “growth inhibition (GI)” value in [6] was “Dose-dependent effect”. The midpoint of inhibition in [6] (HCT-116, 48 h), the IC50, lay at 20.9 µM. Moreover, the result in test [9] was inactive. Also, in [18], the inhibition result is “Active”.
